{"source": "ChEMBL document CHEMBL4819011", "about": "“Structure-based discovery of 1H-indole-2-carboxamide derivatives as potent ASK1 inhibitors for potential treatment of ulcerative colitis” (Eur J Med Chem, 2021)", "data": [{"target": "T1, Mitogen-activated protein kinase kinase kinase 5 (Homo sapiens, UniProt Q99683)", "T1 sequence (Q99683 whole entry)": "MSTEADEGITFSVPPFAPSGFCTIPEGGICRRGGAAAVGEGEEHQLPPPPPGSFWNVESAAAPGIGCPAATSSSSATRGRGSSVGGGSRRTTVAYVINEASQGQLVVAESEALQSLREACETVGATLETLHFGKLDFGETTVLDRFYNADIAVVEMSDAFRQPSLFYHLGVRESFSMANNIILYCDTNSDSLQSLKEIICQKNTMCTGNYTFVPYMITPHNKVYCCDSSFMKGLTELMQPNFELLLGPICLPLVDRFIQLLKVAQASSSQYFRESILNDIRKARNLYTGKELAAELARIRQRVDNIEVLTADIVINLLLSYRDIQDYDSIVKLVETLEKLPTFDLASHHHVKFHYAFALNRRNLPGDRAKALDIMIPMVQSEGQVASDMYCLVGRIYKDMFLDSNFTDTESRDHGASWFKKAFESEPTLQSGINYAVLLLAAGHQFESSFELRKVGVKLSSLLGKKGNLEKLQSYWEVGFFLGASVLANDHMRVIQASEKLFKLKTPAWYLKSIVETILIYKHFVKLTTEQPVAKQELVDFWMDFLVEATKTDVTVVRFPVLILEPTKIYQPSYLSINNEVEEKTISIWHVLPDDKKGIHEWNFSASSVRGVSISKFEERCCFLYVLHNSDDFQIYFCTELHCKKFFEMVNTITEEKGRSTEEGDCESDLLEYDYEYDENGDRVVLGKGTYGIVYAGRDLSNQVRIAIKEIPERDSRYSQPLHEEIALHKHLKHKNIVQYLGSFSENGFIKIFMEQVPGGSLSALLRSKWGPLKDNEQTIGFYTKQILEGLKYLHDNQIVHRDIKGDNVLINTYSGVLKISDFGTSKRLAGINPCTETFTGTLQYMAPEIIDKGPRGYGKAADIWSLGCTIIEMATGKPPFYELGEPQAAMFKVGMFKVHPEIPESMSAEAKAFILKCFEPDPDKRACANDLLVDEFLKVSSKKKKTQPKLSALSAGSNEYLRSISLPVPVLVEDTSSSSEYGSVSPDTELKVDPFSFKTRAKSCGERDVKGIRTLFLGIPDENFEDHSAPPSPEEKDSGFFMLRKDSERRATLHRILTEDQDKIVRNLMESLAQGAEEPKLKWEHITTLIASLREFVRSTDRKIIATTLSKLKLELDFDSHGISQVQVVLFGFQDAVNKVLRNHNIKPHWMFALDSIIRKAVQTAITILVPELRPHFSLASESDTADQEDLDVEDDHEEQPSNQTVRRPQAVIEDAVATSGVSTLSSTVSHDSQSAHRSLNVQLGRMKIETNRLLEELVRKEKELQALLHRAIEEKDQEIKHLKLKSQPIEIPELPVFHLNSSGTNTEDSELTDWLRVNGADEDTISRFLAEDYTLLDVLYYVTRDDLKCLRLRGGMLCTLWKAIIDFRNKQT", "assay": "Inhibition of N-terminal GST-tagged recombinant human full length ASK1 expressed in baculovirus-infected Sf21 cells using STK-Substrate-3 biotin as substrate in presence of ATP measured after 2 hrs by HTRF assay", "summary_of_the_method": "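HTRF assay with full-length recombinant human ASK1 at final 2 nM, in buffer containing 5 mM MgCl₂ and 1 mM DTT, 2% DMSO. Reaction run with STK-Substrate 3-biotin (final 2 µM) and ATP for 2 h at rt. STK S3 antibody-Eu then added and incubated a further 1 h. Read at 340 nm excitation and 665 nm emission. IC50 reported as mean ± SD from two independent experiments.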", "units": {"IC50": "nM"}, "values": [{"smiles": "CC(C)n1cnnc1-c1cccc(NC(=O)c2cc3ccc(-c4cn[nH]c4)cc3[nH]2)n1", "IC50": 37.5}, {"smiles": "CC(C)n1cnnc1-c1cccc(NC(=O)c2cc3cccnc3[nH]2)n1", "IC50": 125}, {"smiles": "CCOC(C)n1cc(-c2ccc3cc(C(=O)Nc4cccc(-c5nncn5C(C)C)n4)[nH]c3c2)cn1", "note": "(stereo not drawn)", "IC50": 91.1}, {"smiles": "CC(C)n1cnnc1-c1cccc(NC(=O)c2cc3c(-c4cnn(C)c4)cccc3[nH]2)n1", "IC50": 19.6}, {"smiles": "Cc1c(C(=O)Nc2cccc(-c3nncn3C(C)C)n2)oc2ccccc12", "IC50": 1110}, {"smiles": "CC(C)n1cnnc1-c1cccc(NC(=O)c2cc3cccc(-c4cn[nH]c4)c3[nH]2)n1", "IC50": 38.9}, {"smiles": "C[C@H](CO)n1cnnc1-c1cccc(NC(=O)c2cc3ccccc3[nH]2)n1", "IC50": 65.5}, {"smiles": "CC(C)n1cnnc1-c1cccc(NC(=O)c2nc3ccccc3s2)n1", "IC50": 506}, {"smiles": "CC(C)n1cnnc1-c1cccc(NC(=O)c2cc3cccc(-c4ccsc4)c3[nH]2)n1", "IC50": 153}, {"smiles": "CC(C)n1cnnc1-c1cccc(NC(=O)c2cc3ccc(-c4cccnc4)cc3[nH]2)n1", "IC50": 68.5}, {"smiles": "CC(C)n1cnnc1-c1cccc(NC(=O)c2[nH]c3ccccc3c2-c2ccoc2)n1", "IC50": 143}, {"smiles": "CC(C)n1cnnc1-c1cccc(NC(=O)c2cc3ccccc3n2C)n1", "IC50": 743}, {"smiles": "Cc1c(C(=O)Nc2cccc(-n3cnnn3)c2)oc2ccccc12", "IC50": 16700}, {"smiles": "CC(C)n1cnnc1-c1cccc(NC(=O)c2cc3ccc(-c4cnn(C5CCOCC5)c4)cc3[nH]2)n1", "IC50": 73.7}, {"smiles": "Cc1c(C(=O)Nc2cccc(-c3nncn3C(C)C)n2)[nH]c2ccccc12", "IC50": 88.2}, {"smiles": "CC(C)n1cnnc1-c1cccc(NC(=O)c2cc3cccc(-c4ccncc4)c3[nH]2)n1", "IC50": 23.1}, {"smiles": "CC(C)n1cnnc1-c1cccc(NC(=O)c2cc3cc(-c4cn[nH]c4)ccc3[nH]2)n1", "IC50": 31.6}, {"smiles": "CC(C)n1cnnc1-c1cccc(NC(=O)c2cc3cccc(Cl)c3[nH]2)n1", "IC50": 89.6}, {"smiles": "COc1ccc2cc(C(=O)Nc3cccc(-c4nncn4C(C)C)n3)[nH]c2c1", "IC50": 54.3}, {"smiles": "CC(C)n1cnnc1-c1cccc(NC(=O)c2cc3ccccc3[nH]2)n1", "IC50": 41.4}, {"smiles": "CC(C)n1cnnc1-c1cccc(NC(=O)c2cc3ccccc3o2)n1", "IC50": 152}, {"smiles": "CC(=O)Nc1cccc2cc(C(=O)Nc3cccc(-c4nncn4C(C)C)n3)[nH]c12", "IC50": 240}]}, {"target": "T1, Mitogen-activated protein kinase kinase kinase 5", "assay": "Inhibition of ASK1 (unknown origin)", "units": {"IC50": "nM"}, "values": [{"smiles": "Cc1cc(F)c(C(=O)Nc2cccc(-c3nncn3[C@@H](C)C(F)(F)F)n2)cc1-n1cnc(C2CC2)c1", "IC50": 4.3}]}]}
